Source: ChEMBL document CHEMBL4765291, “Design, synthesis and biological evaluation of novel 3,4-dihydro-2(1H)-quinolinone derivatives as potential chitin synthase inhibitors and antifungal agents” (Eur J Med Chem, 2020)
In brackets after ≈: the same amount, converted by molar mass.

Key:
[1] = tested on: Candida tropicalis; assay: Inhibition of Candida tropicalis ATCC 750 chitin synthase at 300 ug/ml using UDP-GlcNAc as substrate relative to control; details: dose 300.0 µg/ml
Method in brief: (§1)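 Chitin synthase prepared from C. tropicalis ATCC 750 by low- and high-speed centrifugation. DMSO stocks (10 mg/mL) diluted in 50 mM Tris-HCl pH 7.5; test concentrations 300–9.375 µg/mL. Chitin synthesized in WGA-coated wells, bound with WGA-HRP, washed, developed with TMB/H2O2, stopped with 2 M H2SO4, OD read. Duplicate; polyoxin B positive control.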

[2] = tested on: Staphylococcus aureus; assay: Antibacterial activity against methicillin-resistant Staphylococcus aureus N. 315; format: functional
Method in brief: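 Two-fold serial broth dilution in 96-well plates per national clinical standard; beef extract peptone medium (1% peptone, 0.3% beef extract, 0.5% NaCl, […]). Compounds from DMSO stock diluted to test concentrations; incubation 18–24 h. MIC recorded; each group tested independently in triplicate.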

[3] = tested on: Pseudomonas aeruginosa; assay: Antibacterial activity against Pseudomonas aeruginosa ATCC 9027; format: functional
Method in brief: (§2)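 Two-fold serial broth dilution in 96-well plates following National Committee standards; compounds tested at different concentrations. Medium: beef extract peptone (1% peptone, 0.3% beef extract, 0.5% NaCl). Incubation 18–24 h. MIC recorded; streptomycin and norfloxacin as control drugs; each group tested in triplicate.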

[4] = tested on: Candida albicans; assay: Antifungal activity against Candida albicans ATCC 76615 incubated for 48 hrs by two-fold broth dilution analysis; format: functional
Method in brief: (§3)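 Stock solutions in DMSO, diluted to 0.25–512 µg/mL; two-fold serial broth dilution in 96-well plates. Fungi grown on modified Sabouraud chloramphenicol agar (1% peptone, 2% glucose, […]). Incubated 48 h at 37 °C, then MIC (µg/mL) recorded. Fluconazole and polyoxin B as positive controls; each group tested in triplicate.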

[5] = tested on: Proteus vulgaris; assay: Antibacterial activity against Bacillus proteus ATCC 8427; format: functional; method in brief: as §2
[6] = tested on: Staphylococcus aureus; assay: Antibacterial activity against Staphylococcus aureus ATCC 25923; format: functional; method in brief: as §2
[7] = tested on: Aspergillus flavus; assay: Antifungal activity against Aspergillus flavus ATCC 16870 incubated for 48 hrs by two-fold broth dilution analysis; format: functional; method in brief: as §3
[8] = tested on: Cryptococcus neoformans; assay: Antifungal activity against Cryptococcus neoformans ATCC 32719 incubated for 48 hrs by two-fold broth dilution analysis; format: functional; method in brief: as §3
[9] = tested on: Aspergillus fumigatus; assay: Antifungal activity against Aspergillus fumigatus GIMCC 3.19 incubated for 48 hrs by two-fold broth dilution analysis; format: functional; method in brief: as §3
[10] = tested on: Bacillus subtilis; assay: Antibacterial activity against Bacillus subtilis ATCC 6633; format: functional; method in brief: as §2
[11] = tested on: Candida albicans; assay: Antifungal activity against Candida albicans ATCC 90023 incubated for 48 hrs by two-fold broth dilution analysis; format: functional; method in brief: as §3
[12] = tested on: Escherichia coli; assay: Antibacterial activity against Escherichia coli JM 109
[13] = Inhibition of Candida tropicalis ATCC 750 chitin synthase using UDP-GlcNAc as substrate; method in brief: as §1

SMILES | inhibition [1] [%] | MIC [2] [µg/mL] | MIC [3] [µg/mL] | MIC [4] [µg/mL] | MIC [5] [µg/mL] | MIC [6] [µg/mL] | MIC [7] [µg/mL] | MIC [8] [µg/mL] | MIC [9] [µg/mL] | MIC [10] [µg/mL] | MIC [11] [µg/mL] | MIC [12] [µg/mL] | IC50 [13] [µM]
O=C(/C=C/C(=O)NC1Cc2ccccc2NC1=O)Nc1ccccc1Cl (stereo not drawn) | 46.7 | 512 (≈ 1380 µM) | 256 (≈ 692 µM) | 4 (≈ 10.8 µM) | 512 (≈ 1380 µM) | 128 (≈ 346 µM) | 8 (≈ 21.6 µM) | 16 (≈ 43.3 µM) | 8 (≈ 21.6 µM) | 512 (≈ 1380 µM) | 2 (≈ 5.41 µM) | 256 (≈ 692 µM) | –
CN[C@@H]1[C@H](O[C@H]2[C@H](O[C@H]3[C@H](O)[C@@H](O)[C@H](N=C(N)N)[C@@H](O)[C@@H]3N=C(N)N)O[C@@H](C)[C@]2(O)C=O)O[C@@H](CO)[C@H](O)[C@H]1O [STREPTOMYCIN] | – | 16 (≈ 27.5 µM) | 8 (≈ 13.8 µM) | – | 16 (≈ 27.5 µM) | 32 (≈ 55 µM) | – | – | – | 8 (≈ 13.8 µM) | – | 32 (≈ 55 µM) | –
O=C(/C=C/C(=O)NC1Cc2ccccc2NC1=O)Nc1ccc(F)cc1 (stereo not drawn) | 51.2 | 512 (≈ 1450 µM) | 256 (≈ 724 µM) | 2 (≈ 5.66 µM) | 256 (≈ 724 µM) | 128 (≈ 362 µM) | 8 (≈ 22.6 µM) | 8 (≈ 22.6 µM) | 4 (≈ 11.3 µM) | 512 (≈ 1450 µM) | 2 (≈ 5.66 µM) | 256 (≈ 724 µM) | 340
O=C(/C=C/C(=O)NC1Cc2ccccc2NC1=O)Nc1ccccc1[N+](=O)[O-] (stereo not drawn) | 53.3 | 256 (≈ 673 µM) | 256 (≈ 673 µM) | 4 (≈ 10.5 µM) | 256 (≈ 673 µM) | 128 (≈ 337 µM) | 4 (≈ 10.5 µM) | 4 (≈ 10.5 µM) | 8 (≈ 21 µM) | 256 (≈ 673 µM) | 2 (≈ 5.26 µM) | 256 (≈ 673 µM) | 320
O=C(/C=C/C(=O)NC1Cc2ccccc2NC1=O)Nc1ccccc1 (stereo not drawn) | 35.7 | 256 (≈ 763 µM) | 256 (≈ 763 µM) | 4 (≈ 11.9 µM) | 256 (≈ 763 µM) | 256 (≈ 763 µM) | 4 (≈ 11.9 µM) | 4 (≈ 11.9 µM) | 4 (≈ 11.9 µM) | 256 (≈ 763 µM) | 2 (≈ 5.96 µM) | 512 (≈ 1530 µM) | –
O=C(/C=C/C(=O)NC1Cc2ccccc2NC1=O)Nc1ccc([N+](=O)[O-])cc1 (stereo not drawn) | 65.2 | 256 (≈ 673 µM) | 512 (≈ 1350 µM) | 8 (≈ 21 µM) | 256 (≈ 673 µM) | 128 (≈ 337 µM) | 2 (≈ 5.26 µM) | 8 (≈ 21 µM) | 4 (≈ 10.5 µM) | 256 (≈ 673 µM) | 2 (≈ 5.26 µM) | 256 (≈ 673 µM) | 350
Cc1cc(C)cc(NC(=O)/C=C/C(=O)NC2Cc3ccccc3NC2=O)c1 (stereo not drawn) | 71.5 | 512 (≈ 1410 µM) | 256 (≈ 704 µM) | 4 (≈ 11 µM) | 512 (≈ 1410 µM) | 128 (≈ 352 µM) | 1 (≈ 2.75 µM) | 16 (≈ 44 µM) | 2 (≈ 5.5 µM) | 256 (≈ 704 µM) | 2 (≈ 5.5 µM) | 256 (≈ 704 µM) | 190
O=C(/C=C/C(=O)NC1Cc2ccccc2NC1=O)Nc1ccccc1F (stereo not drawn) | 48.9 | 512 (≈ 1450 µM) | 512 (≈ 1450 µM) | 8 (≈ 22.6 µM) | 512 (≈ 1450 µM) | 256 (≈ 724 µM) | 8 (≈ 22.6 µM) | 16 (≈ 45.3 µM) | 1 (≈ 2.83 µM) | 256 (≈ 724 µM) | 4 (≈ 11.3 µM) | 512 (≈ 1450 µM) | –
Cc1ccc(NC(=O)/C=C/C(=O)NC2Cc3ccccc3NC2=O)cc1 (stereo not drawn) | 58.7 | 256 (≈ 733 µM) | 512 (≈ 1470 µM) | 4 (≈ 11.4 µM) | 256 (≈ 733 µM) | 128 (≈ 366 µM) | 4 (≈ 11.4 µM) | 16 (≈ 45.8 µM) | 4 (≈ 11.4 µM) | 512 (≈ 1470 µM) | 2 (≈ 5.72 µM) | 256 (≈ 733 µM) | 260
O=C(/C=C/C(=O)NC1Cc2ccccc2NC1=O)Nc1cccc([N+](=O)[O-])c1 (stereo not drawn) | 49.3 | 256 (≈ 673 µM) | 512 (≈ 1350 µM) | 4 (≈ 10.5 µM) | 256 (≈ 673 µM) | 128 (≈ 337 µM) | 4 (≈ 10.5 µM) | 4 (≈ 10.5 µM) | 8 (≈ 21 µM) | 256 (≈ 673 µM) | 2 (≈ 5.26 µM) | 128 (≈ 337 µM) | –
O=C(/C=C/C(=O)NC1Cc2ccccc2NC1=O)Nc1ccc(Cl)cc1 (stereo not drawn) | 50.5 | 512 (≈ 1380 µM) | 512 (≈ 1380 µM) | 4 (≈ 10.8 µM) | 512 (≈ 1380 µM) | 128 (≈ 346 µM) | 4 (≈ 10.8 µM) | 4 (≈ 10.8 µM) | 8 (≈ 21.6 µM) | 256 (≈ 692 µM) | 2 (≈ 5.41 µM) | 256 (≈ 692 µM) | –
CCn1cc(C(=O)O)c(=O)c2cc(F)c(N3CCNCC3)cc21 [NORFLOXACIN] | – | 4 (≈ 12.5 µM) | 8 (≈ 25.1 µM) | – | 2 (≈ 6.26 µM) | 2 (≈ 6.26 µM) | – | – | – | 4 (≈ 12.5 µM) | – | 8 (≈ 25.1 µM) | –
O=C(/C=C/C(=O)NC1Cc2ccccc2NC1=O)Nc1ccc(Br)cc1 (stereo not drawn) | 40.3 | 256 (≈ 618 µM) | 512 (≈ 1240 µM) | 2 (≈ 4.83 µM) | 512 (≈ 1240 µM) | 128 (≈ 309 µM) | 4 (≈ 9.66 µM) | 16 (≈ 38.6 µM) | 4 (≈ 9.66 µM) | 512 (≈ 1240 µM) | 2 (≈ 4.83 µM) | 512 (≈ 1240 µM) | –
COc1ccc(NC(=O)/C=C/C(=O)NC2Cc3ccccc3NC2=O)cc1 (stereo not drawn) | 74.6 | 256 (≈ 701 µM) | 512 (≈ 1400 µM) | 2 (≈ 5.47 µM) | 256 (≈ 701 µM) | 128 (≈ 350 µM) | 2 (≈ 5.47 µM) | 16 (≈ 43.8 µM) | 4 (≈ 10.9 µM) | 256 (≈ 701 µM) | 1 (≈ 2.74 µM) | 512 (≈ 1400 µM) | 210
Cc1ccccc1NC(=O)/C=C/C(=O)NC1Cc2ccccc2NC1=O (stereo not drawn) | 67.3 | 256 (≈ 733 µM) | 512 (≈ 1470 µM) | 1 (≈ 2.86 µM) | 256 (≈ 733 µM) | 128 (≈ 366 µM) | 4 (≈ 11.4 µM) | 16 (≈ 45.8 µM) | 4 (≈ 11.4 µM) | 512 (≈ 1470 µM) | 2 (≈ 5.72 µM) | 256 (≈ 733 µM) | 380
OC(Cn1cncn1)(Cn1cncn1)c1ccc(F)cc1F [FLUCONAZOLE] | – | – | – | 1 (≈ 3.27 µM) | – | – | 2 (≈ 6.53 µM) | 2 (≈ 6.53 µM) | 2 (≈ 6.53 µM) | – | 1 (≈ 3.27 µM) | – | –
O=C(/C=C/C(=O)NC1Cc2ccccc2NC1=O)Nc1ccccc1Br (stereo not drawn) | 39.9 | 256 (≈ 618 µM) | 512 (≈ 1240 µM) | 4 (≈ 9.66 µM) | 512 (≈ 1240 µM) | 128 (≈ 309 µM) | 2 (≈ 4.83 µM) | 32 (≈ 77.2 µM) | 8 (≈ 19.3 µM) | 512 (≈ 1240 µM) | 2 (≈ 4.83 µM) | 512 (≈ 1240 µM) | –
O=C(/C=C/C(=O)NC1Cc2ccccc2NC1=O)Nc1cccc2ccccc12 (stereo not drawn) | 27.8 | 256 (≈ 664 µM) | 256 (≈ 664 µM) | 2 (≈ 5.19 µM) | 256 (≈ 664 µM) | 256 (≈ 664 µM) | 8 (≈ 20.8 µM) | 4 (≈ 10.4 µM) | 4 (≈ 10.4 µM) | 256 (≈ 664 µM) | 2 (≈ 5.19 µM) | 512 (≈ 1330 µM) | –
NC(=O)OC[C@H](O)[C@@H](O)[C@H](N)C(=O)N[C@H](C(=O)O)[C@H]1O[C@@H](n2cc(CO)c(=O)[nH]c2=O)[C@H](O)[C@@H]1O [POLYOXIN B] | 87.5 | – | – | 2 (≈ 3.94 µM) | – | – | 4 (≈ 7.88 µM) | 4 (≈ 7.88 µM) | 2 (≈ 3.94 µM) | – | 4 (≈ 7.88 µM) | – | 90
O=C(/C=C/C(=O)NC1Cc2ccccc2NC1=O)Nc1cccc(Br)c1 (stereo not drawn) | 45.2 | 512 (≈ 1240 µM) | 256 (≈ 618 µM) | 2 (≈ 4.83 µM) | 256 (≈ 618 µM) | 128 (≈ 309 µM) | 4 (≈ 9.66 µM) | 32 (≈ 77.2 µM) | 4 (≈ 9.66 µM) | 256 (≈ 618 µM) | 1 (≈ 2.41 µM) | 256 (≈ 618 µM) | –
